Calls of active or inactive are those of the source. The rule behind the calls is not given here.

Data set [1] in a line: Inhibition of L-rhamnosidase (unknown origin).
A short description of data set [2]: Cytotoxicity against mouse RAW264.7 cells assessed as inhibition of cell viability at 100 uM by MTT assay. The class given is cell-based. The settings on record: read-out: INH. In outline: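 Same RAW 264.7 culture and plating as the nitrite assay: compounds in 0.1% DMSO added 1 h before LPS (5 μg/mL solution), then 20 h incubation. Viability read by standard MTT assay. At least triplicate.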

The test system of data set [3] is RAW264.7. Briefly: Antiinflammatory activity in mouse RAW264.7 cells assessed as inhibition of LPS-induced NO production preincubated for 1 hr followed by LPS stimulation measured after 20 hrs by Griess assay. The class given is functional, cell-based. A digest of the protocol: (§1)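 RAW 264.7 cells in DMEM with 10% FBS, penicillin/streptomycin, 2 mM L-glutamine and 1 mM nonessential amino acids, seeded at 4 × 10^5 cells/well, settled 4 h at 37 °C, 5% CO2. Compounds in 0.1% DMSO (final 0.1–100 μM) added 1 h before LPS (5 μg/mL solution). After a further 20 h, supernatant mixed 1:1 with Griess reagent for 5 min, A540 read. At least triplicate; indomethacin as reference.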

The test system of data set [4] is RAW264.7. Briefly: Antiinflammatory activity in mouse RAW264.7 cells assessed as inhibition of LPS-induced NO production at 100 uM preincubated for 1 hr followed by LPS stimulation measured after 20 hrs by Griess assay. In kind it is functional, cell-based. A digest of the protocol: as §1
For data set [5], the system named is RAW264.7. Briefly: Antiinflammatory activity in mouse RAW264.7 cells assessed as inhibition of LPS-induced iNOS overexpression at 5 uM after 24 hrs by Western blot analysis. In kind it is functional, cell-based. A digest of the protocol: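 RAW 264.7 cells pretreated with 5 μg/mL LPS or solvent, then exposed to 5 μM compound for 24 h. Lysed in cold buffer with 1% PMSF; protein by Bradford, 25 μg run on SDS-PAGE, blotted to nitrocellulose, blocked in 5% milk/TBS-Tween 60 min. Anti-iNOS overnight at 4 °C, HRP secondary 1 h, ECL on film; densitometry normalized to β-actin. Mean ± SD, n = 3–5.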
(A western blot detects proteins with antibodies after separation by electrophoresis.)

Consider `O[C@@H]1[C@@H]2[C@@H](O)CCCN2C[C@@H]1O`, for which the Ki in data set [1] was determined as 0.45 µM.

With `CC(=O)CCCC[C@H]1C[C@@H](C)[C@@](O)(c2ccccc2)CN1`, the cytotoxicity at 100 µM in data set [2] was < 10%. Besides, the IC50 in the data set with RAW264.7 [3] stood at 27.6 µM.

For `CC(=O)[C@H]1[C@@H]2CC[C@H]3C[C@@H](C)[C@](O)(c4ccccc4)[C@H](C[C@@]1(C)O)N32`, in the data set on RAW264.7 [4], the inhibition result is “inactive”. Further, the cytotoxicity at 100 µM in data set [2] was < 10%.

For `C[C@@H]1C[C@@H]2CCCN2[C@H](CC(=O)C[C@H]2N3CCC[C@H]3C[C@@H](C)[C@]2(O)c2ccccc2)[C@@]1(O)c1ccccc1`, in the data set on RAW264.7 [5], the inhibition entry was “inactive”. Besides, the IC50 with RAW264.7 [3] was 22.8 µM.

In the case of `C[C@H]1C[C@H]2CCCN2[C@@H](CC(=O)C[C@@H]2N3CCC[C@@H]3C[C@H](C)[C@@]2(O)c2ccccc2)[C@]1(O)c1ccccc1`, in the data set with RAW264.7 [5], the inhibition entry is “Active”. For the same compound, the IC50 in the data set on RAW264.7 [3] was determined as 3.6 µM.

For `CC1CC2CCCN2C(CC(=O)CC2N3CCCC3CC(C)C2(O)c2ccccc2)C1(O)c1ccccc1` (racemic), the cytotoxicity at 100 µM in data set [2] was < 10%. The inhibition entry with RAW264.7 [5] is “inactive”. The IC50 in the data set on RAW264.7 [3] stood at 14.7 µM.

As a reminder, the Ki is a measure of affinity in units of concentration, obtained from inhibition or displacement. A lower Ki goes with higher affinity. By IC50 is commonly meant the midpoint of a concentration-inhibition curve.
